Assay results published in ChEMBL document CHEMBL1126566, “Studies on analogues of classical antifolates bearing the naphthoyl group in place of benzoyl in the side chain” (J Med Chem, 1993).
pIC50, pKi: −log10 of the molar value.

Experiments:
Mus musculus [1] = test: Antitumor activity against E0771 mammary adenocarcinoma in mice at 3 mg/kg(5 days) was determined and tumor volume at day 7 was reported; assay type: functional
In short: (§1)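 Mice bearing implanted E0771 mammary adenocarcinoma, five per test group. Dosing was daily for 5 days, starting on day 3 after implantation. Tumor volume (mm³) was calculated as 4/3πr³ and is also expressed as treated/control (%).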

L1210 [2] = test: Tested for the ability to inhibit growth in vitro against L1210; assay type: functional, cell-based; settings: Mus musculus
Mus musculus [3] = test: Antitumor activity against E0771 mammary adenocarcinoma in mice at 6 mg/kg(5 days) was determined and […] at day 14 was reported; toxic indicates 4 toxic deaths; assay type: organism-based; parameters: dose 6 mg/kg; settings: in vivo, 120 h
In short: (§2)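 E0771 mammary adenocarcinoma implanted in mice, five mice per group. Treatment was given daily for 5 days, starting day 3 after implantation. Tumor volume was calculated as 4/3πr³ and averaged on days 7, 10 and 14. T/C (%) is the treated/control tumor volume. Toxic deaths were recorded.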

L1210 [4] = test: Tested for transport into L1210 cells measured as cell influx; assay type: functional, cell-based, Mus musculus
[5] = Activity relative to saturating aminopterine at 100 uM against CCRF-CEM Folyl-polyglutamate synthetase; assay type: ADME; settings: human
In short: (§3)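 FPGS from CCRF-CEM cells: freeze-thawed lysates fractionated by (NH₄)₂SO₄ (0–40% saturation pellet) and gel sieving, stored at –90 °C in 20% glycerol, free of detectable γ-glutamyl hydrolase. Product was separated on DEAE-cellulose minicolumns. Run in duplicate or triplicate, and each experiment was repeated at least once.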

Mus musculus [6] = test: Antitumor activity against E0771 mammary adenocarcinoma in mice at 3 mg/kg(5 days) was determined and tumor volume at day 14 was reported; assay type: functional; in short: as §1
HL-60 = test: Tested for the ability to inhibit growth in vitro against HL60; assay type: functional, cell-based; settings: Homo sapiens
[7] = Percent inhibition of Folyl-polyglutamate synthase from CCRF-CEM cells; assay type: cell-based, Homo sapiens
In short: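 FPGS was partially purified from CCRF-CEM cells by (NH₄)₂SO₄ fractionation and gel sieving, with no detectable γ-glutamyl hydrolase. Product was separated on DEAE-cellulose. Percent inhibition is reported.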

CCRF S-180 [8] = test: Tested for the ability to inhibit growth in vitro against S180; assay type: functional, cell-based; settings: Mus musculus
Mus musculus [9] = test: Antitumor activity against E0771 mammary adenocarcinoma in mice at 3 mg/kg(5 days) was determined and […] at day 10 was reported; assay type: functional; in short: as §2
Dihydrofolate reductase = target: T1, Dihydrofolate reductase (Mus musculus, UniProt P00375); test: Inhibitory activity of Dihydrofolate reductase in L1210 cells; assay type: cell-based
T1 sequence (P00375 whole entry): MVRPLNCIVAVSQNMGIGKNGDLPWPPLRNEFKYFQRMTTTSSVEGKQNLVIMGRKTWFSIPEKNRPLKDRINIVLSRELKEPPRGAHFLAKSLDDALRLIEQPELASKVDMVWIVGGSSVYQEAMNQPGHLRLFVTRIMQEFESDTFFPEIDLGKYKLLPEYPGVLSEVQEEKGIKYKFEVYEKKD

Mus musculus [10] = test: Antitumor activity against E0771 mammary adenocarcinoma in mice at 6 mg/kg(5 days) was determined and […] at day 7 was reported; assay type: functional; in short: as §2
Mus musculus [11] = test: Antitumor activity against E0771 mammary adenocarcinoma in mice at 3 mg/kg(5 days) was determined and […] at day 7 was reported; assay type: functional; in short: as §2
Mus musculus [12] = test: Antitumor activity against E0771 mammary adenocarcinoma in mice at 3 mg/kg(5 days) was determined and tumor volume at day 10 was reported; assay type: functional; in short: as §1
Mus musculus [13] = test: Antitumor activity against E0771 mammary adenocarcinoma in mice at 6 mg/kg(5 days) was determined and tumor volume at day 10 was reported; assay type: functional; in short: as §1
Mus musculus [14] = test: Antitumor activity against E0771 mammary adenocarcinoma in mice at 3 mg/kg(5 days) was determined and […] at day 14 was reported; assay type: functional; in short: as §2
Mus musculus [15] = test: Antitumor activity against E0771 mammary adenocarcinoma in mice at 6 mg/kg(5 days) was determined and tumor volume at day 7 was reported; assay type: functional; in short: as §1
Mus musculus [16] = test: Antitumor activity against E0771 mammary adenocarcinoma in mice at 6 mg/kg(5 days) was determined and tumor volume at day 14 was reported; toxic indicates 4 toxic deaths; assay type: organism-based; parameters: dose 6 mg/kg; settings: in vivo, 120 h; in short: as §2
Mus musculus [17] = test: Antitumor activity against E0771 mammary adenocarcinoma in mice at 6 mg/kg(5 days) was determined and […] at day 10 was reported; assay type: functional; in short: as §2
[18] = tested on: Folyl-polyglutamate synthase; test: Michaelis-Menten constant was determined against CCRF-CEM Folyl-polyglutamate synthase; assay type: ADME; settings: human, folylpolyglutamate synthase from CCRF-CEM cells; in short: as §3
Mus musculus [19] = test: Antitumor activity against E0771 mammary adenocarcinoma in mice at 100 mg/kg(5 days) was determined and tumor volume at day 14 was reported; assay type: functional; in short: as §1
Mus musculus [20] = test: Antitumor activity against E0771 mammary adenocarcinoma in mice at 100 mg/kg(5 days) was determined and […] at day 14 was reported; assay type: functional
[21] = target: T2, Folylpolyglutamate synthase, mitochondrial (Mus musculus) (UniProt P48760); test: Specific activity of L1210 Folyl-polyglutamate synthase
T2 sequence (whole entry): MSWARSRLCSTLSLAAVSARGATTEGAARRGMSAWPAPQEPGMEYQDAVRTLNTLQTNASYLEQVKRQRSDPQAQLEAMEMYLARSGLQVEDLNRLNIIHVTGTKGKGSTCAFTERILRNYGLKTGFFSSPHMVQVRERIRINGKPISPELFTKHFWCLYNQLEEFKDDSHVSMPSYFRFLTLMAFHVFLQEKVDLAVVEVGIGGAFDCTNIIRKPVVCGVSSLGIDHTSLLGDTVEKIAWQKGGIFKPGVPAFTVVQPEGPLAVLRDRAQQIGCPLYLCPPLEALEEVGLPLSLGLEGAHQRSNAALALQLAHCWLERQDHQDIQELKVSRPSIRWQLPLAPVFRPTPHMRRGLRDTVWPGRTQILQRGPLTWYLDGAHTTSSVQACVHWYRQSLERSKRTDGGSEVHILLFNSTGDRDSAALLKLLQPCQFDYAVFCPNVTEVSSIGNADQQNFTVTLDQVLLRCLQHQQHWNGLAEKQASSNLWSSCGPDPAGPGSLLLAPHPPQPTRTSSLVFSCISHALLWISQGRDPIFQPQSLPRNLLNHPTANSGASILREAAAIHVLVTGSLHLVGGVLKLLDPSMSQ
In short: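 FPGS from L1210 cells was assayed by [³H]glutamate ligation, like the human enzyme assay. Each folate substrate was at 100 μM, and only specific activity was measured.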

Mus musculus [22] = test: Antitumor activity against E0771 mammary adenocarcinoma in mice at 30 mg/kg(5 days) was determined and tumor volume at day 14 was reported; assay type: functional
Mus musculus [23] = test: Antitumor activity against E0771 mammary adenocarcinoma in mice at 30 mg/kg(5 days) was determined and […] at day 14 was reported; assay type: functional
CCRF S-180 [24] = test: Tested for the ability to inhibit growth in vitro against S180 cells; assay type: functional, cell-based; settings: Mus musculus

Row | Compound | Tumor volume (Mus musculus [1]) [mm**3] | pIC50 (L1210 [2]) | pKi (L1210 [4]) | pIC50 (HL-60) | T/C (Mus musculus [9]) [%] | T/C (Mus musculus [10]) [%] | T/C (Mus musculus [11]) [%] | Tumor volume (Mus musculus [12]) [mm**3] | Tumor volume (Mus musculus [13]) [mm**3] | Tumor volume (Mus musculus [15]) [mm**3] | T/C (Mus musculus [17]) [%] | also measured
1 | Cc1c(CNc2ccc(C(=O)NC(CCC(=O)O)C(=O)O)c3ccccc23)cnc2nc(N)nc(N)c12 (configuration not stated) | 113 | 8.41 | 5.88 | 9.13 | 68 | 39 | 51 | 421 | 42 | 87 | 7 | T/C (Mus musculus [3]): Toxic; Relative Vmax [5]: 0.02; Tumor volume (Mus musculus [6]): 1048 mm**3; pIC50 [7]: 4.16; pIC50 (CCRF S-180 [8]): 8.42; pKi (Dihydrofolate reductase): 11.29; T/C (Mus musculus [14]): 60%; Tumor volume (Mus musculus [16]): Toxic
2 | CN(Cc1cnc2nc(N)nc(N)c2n1)c1ccc(C(=O)N[C@@H](CCC(=O)O)C(=O)O)cc1 [METHOTREXATE] | 180 | 8.05 | 5.41 | 8.09 | 100 | 49 | 81 | 624 | 187 | 108 | 30 | Km [18]: 42 µM; Tumor volume (Mus musculus [19]): 1437 mm**3; T/C (Mus musculus [20]): 83%; Specific activity (pM hr-1 (mg of protein)-1) [21]: 0.38; Tumor volume (Mus musculus [22]): 540 mm**3; T/C (Mus musculus [23]): 31%; pIC50 (CCRF S-180 [24]): 8.00
